The source of these data is ChEMBL document CHEMBL4765449, “Synthesis, biological evaluation and toxicity of novel tetrandrine analogues” (Eur J Med Chem, 2020).

Data set [1] relates to HepG2. The experiment in a line: Cytotoxicity against human HepG2 cells overexpressing EGFP-CYP3A4 assessed as reduction in cell viability at 15 uM measured after 24 hrs by propidium iodide staining based flow cytometry. It is filed as functional. A digest of the protocol: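 HepG2 stably transfected (G418 0.5 mg/mL, four weeks; plasmid confirmed by PCR) with pcDNA3-CYP3A4-EGFP or empty vector, 0.1 × 10^6 per well, adhered overnight; 15 μM compound 24 h. Propidium iodide staining and flow cytometry; specific cell death relative to control. Three independent experiments.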
A general note: Flow cytometry measures light scatter and fluorescence of single cells or particles in a stream.

Data set [2] deals with CEM. The experiment in a line: Inhibition of P-gp in vincristine-resistant human CEM cells at 0.1 to 1 uM using calcein-AM as substrate preincubated for 30 mins followed by compound washout and subsequent substrate addition measured after 60 mins by flow cytometric analysis. As to conditions: dose 0.1-1 µM. The format is cell-based.
Data set [3] has as its system CCRF-CEM. The experiment in a line: Effect on P-gp expression in vincristine-resistant human CEM cells at 1 uM measured after 1.5 hrs by immunostaining based flow cytometry. It is filed as functional, cell-based. A digest of the protocol:
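VCR-R CEM, 2 × 10^4 cells, 1 μM compound 1.5 h at 37 °C; washed in ice-cold 1% BSA/PBS, stained 30 min at 4 °C in dark with FITC anti-human P-gp, isotype control for background; flow cytometry, gMFI normalized to DMSO. Three independent experiments.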

The test system of data set [4] is CEM. The experiment in a line: Inhibition of P-gp in vincristine-resistant human CEM cells assessed as potentiation of vincristine-induced apoptosis 1 uM measured after 48 hrs by propidium iodide staining based flow cytometry. It is filed as cell-based. A digest of the protocol:
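VCR-R CEM, 0.125 × 10^6 per well, rested 4 h, then incubated 48 h with increasing vincristine with or without 1 μM compound; apoptosis by propidium iodide staining and flow cytometry. Three independent experiments.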

Data set [5] has as its system CEM. The experiment in a line: Effect on AKT phosphorylation at Ser473 residue in vincristine-resistant human CEM cells at 5 uM measured after 24 hrs by Western blot analysis. The format is cell-based. A digest of the protocol: (§1)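 VCR-R CEM cells, 2 × 10^6 per well, seeded 4 h before 5 μM compound or DMSO for 24 h; RIPA lysis, SDS-PAGE, PVDF blotting, chemiluminescence. Probed for p-Akt (Ser473), total Akt, PARP, Bcl-xL, Mcl-1; stain-free total protein as loading control.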
Background: Immunoblotting shows a protein as a band on a membrane.

Data set [6] deals with CCRF-CEM. The experiment in a line: Effect on Bcl-XL expression in vincristine-resistant human CEM cells at 5 uM measured after 24 hrs by Western blot analysis. The format is functional, cell-based. The gist of the method: as §1
For data set [7], the system named is CCRF-CEM. The experiment in a line: Effect on MCL1 expression in vincristine-resistant human CEM cells at 5 uM measured after 24 hrs by Western blot analysis. The format is functional, cell-based. The gist of the method: as §1
For data set [8], the system named is CCRF-CEM. The experiment in a line: Induction of apoptosis in vincristine-resistant human CEM cells assessed as increase in PARP cleavage at 5 uM measured after 24 hrs by Western blot analysis. The format is functional, cell-based. A digest of the protocol:
as §1

Data set [9] relates to CCRF-CEM. The experiment in a line: Induction of mitochondrial membrane disruption in vincristine-resistant human CEM cells at 5 uM measured after 24 hrs by JC-1 dye based flow cytometric analysis. It is filed as functional, cell-based. A digest of the protocol:
(§2)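 Cells (HepG2 adhered overnight; VCR-R CEM seeded 4 h before) treated with DMSO or 5 μM for 24 h; JC-1 (1 μg/mL) 1 h before harvest, PBS wash, flow cytometry; green shift read as loss of ΔΨm. CCCP (100 μM, 1 h) positive control; elacridar (5 μM) present for CEM staining.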

Data set [10] has as its system HepG2. The experiment in a line: Induction of apoptosis in human HepG2 cells assessed as increase in PARP cleavage at 5 uM measured after 24 hrs by Western blot analysis. The format is functional, cell-based. A digest of the protocol: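 HepG2, 0.5 × 10^6 per well, adhered overnight, then DMSO or 5 μM compound; RIPA lysates immunoblotted by SDS-PAGE/PVDF with chemiluminescent detection.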

Data set [11] relates to HepG2. The experiment in a line: Induction of mitochondrial membrane disruption in human HepG2 cells at 5 uM measured after 24 hrs by JC-1 dye based flow cytometric analysis. The format is functional, cell-based. A digest of the protocol:
as §2

Data set [12] concerns HepaRG. The experiment in a line: Cytotoxicity against human HepaRG cells overexpressing EGFP-CYP3A4 assessed as reduction in cell viability at 10 uM measured after 24 hrs by propidium iodide staining based flow cytometry. It is filed as ADME. The gist of the method: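 HepaRG cells, differentiated, transiently transfected with pcDNA3-CYP3A4-EGFP or empty vector 16 h before stimulation; 10 μM compound for 24 h. Propidium iodide (5 μg/mL in PBS) staining, flow cytometry without FSC/SSC gating; specific cell death = % dead (treated) − % dead (control). Three independent experiments.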

Data set [13] concerns HepaRG. The experiment in a line: Cytotoxicity against human HepaRG cells assessed as reduction in cell viability at 10 uM measured after 24 hrs by Celltiter-blue cell viability assay. The format is cell-based. A digest of the protocol:
(§3)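 Differentiated HepaRG cells (Maintenance/Metabolism medium) exposed 24 h to 10 or 20 μM compound; viability by CellTiter-Blue, normalized to vehicle control. Means ± SEM of three independent experiments.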
A general note: Resazurin is reduced to fluorescent resorufin, in cell work by metabolically active cells.

The next data set relates to HUVEC. The experiment in a line: Cytotoxicity against HUVEC assessed as reduction in cell viability at 1 to 10 uM measured after 24 hrs by Celltiter-blue cell viability assay. The format is cell-based. As to conditions: human, dose 1-10 µM. A digest of the protocol: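 HUVECs seeded, adhered overnight, exposed 24 h to 1, 5 and 10 μM; CellTiter-Blue viability normalized to vehicle control; three independent experiments.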

The nature of data set [14]: Cytotoxicity against human PBMC assessed as reduction in cell viability at 1 to 10 uM measured after 48 hrs by propidium iodide staining based flow cytometry.
For data set [15], the system named is HepaRG. The experiment in a line: Cytotoxicity against human HepaRG cells assessed as reduction in cell viability at 20 uM measured after 24 hrs by Celltiter-blue cell viability assay. It is filed as cell-based. The gist of the method:
as §3

The source made the active and inactive calls. No cut-off for these calls is given here.

Consider `COc1cc2c3cc1Oc1c(OC)c(OC)cc4c1[C@@H](Cc1ccc(O)c(c1)Oc1ccc(cc1)C[C@@H]3N(C)CC2)N(C)CC4`, for which the outcome in the data set on HepG2 [1] was Active.
`COc1cc2c3cc1Oc1c(OC)c(OC)cc4c1C(Cc1ccc(Cl)c(c1)Oc1ccc(cc1)CC3N(C)CC2)N(C)CC4` (mixture of isomers): the outcome in the data set on HepG2 [1], in the data set on CCRF-CEM [8] and with CCRF-CEM [9] was Active. Also, the inhibition result with CEM [2] and in the data set on CEM [4] was “Active” in each case. In addition, the outcome with CCRF-CEM [3], in the data set on CEM [5], in the data set with CCRF-CEM [6], in the data set with CCRF-CEM [7], with HepG2 [10] and in the data set on HepG2 [11] was inactive.
`COc1cc2c3cc1Oc1c(OC)c(OC)cc4c1C(CCCCOc1ccc(cc1)CC3N(C)CC2)N(C)CC4` (racemic) [listing 1 of 2 here]: the Activity result with HepaRG [12] is reported as “Toxic”.
`COc1cc2c3cc1Oc1c(OC)c(OC)cc4c1C(Cc1cccc(c1)Oc1ccc(cc1)CC3N(C)CC2)N(C)CC4` (racemic; form 1) [listing 1 of 2 here]: in the data set on HepaRG [13], the Activity result is recorded as “Toxic”.
As for `COc1cc2c3cc1Oc1c(OC)c(OC)cc4c1C(Cc1cc(cs1)Oc1ccc(cc1)CC3N(C)CC2)N(C)CC4` (racemic; form 1), the Activity result (with HUVEC; in data set [14]) was “Toxic” throughout.
Turning to `COc1cc2c3cc1Oc1c(OC)c(OC)cc4c1C(Cc1cc(cs1)Oc1ccc(cc1)CC3N(C)CC2)N(C)CC4` (racemic; form 2) [listing 1 of 2 here], in the data set on HepG2 [1], the outcome was Active. Besides, the inhibition entry in the data set with CEM [2] and in the data set with CEM [4] was “Active” in each case. Further, the result in the data set with CCRF-CEM [3], in the data set on CEM [5], in the data set on CCRF-CEM [6], with CCRF-CEM [7], with CCRF-CEM [9] and in the data set with HepG2 [10] was inactive. Also, in the data set on HepG2 [11], the result was inactive.
Turning to `COc1cc2c3cc1Oc1c(OC)c(OC)cc4c1C(CCCCOc1ccc(cc1)CC3N(C)CC2)N(C)CC4` (single isomer, unassigned; diastereomer 2) [listing 1 of 2 here], the Activity result with HepaRG [13] and in the data set with HepaRG [15] was “Toxic” throughout.
As for `COc1cc2c3cc1Oc1c(OC)c(OC)cc4c1C(Cc1ccc(Cl)c(c1)Oc1ccc(cc1)CC3N(C)CC2)N(C)CC4` (racemic) [listing 1 of 2 here], in the data set on HepaRG [12], the Activity result is given as “Toxic”.
Regarding `COc1cc2c3cc1Oc1c(OC)c(OC)cc4c1C(CCCCOc1ccc(cc1)CC3N(C)CC2)N(C)CC4` (single isomer, unassigned; diastereomer 2) [listing 2 of 2 here], in the data set with HepG2 [1], the result was Active. Moreover, the inhibition entry in the data set with CEM [2] and with CEM [4] was “inactive” throughout. Further, the result in the data set on CCRF-CEM [3], in the data set with CEM [5], with CCRF-CEM [6], in the data set with CCRF-CEM [7], in the data set on CCRF-CEM [9] and with HepG2 [10] was inactive. For the same compound, the result in the data set on HepG2 [11] was inactive.
As to `COc1cc2c3cc1Oc1c(OC)c(OC)cc4c1C(Cc1ccc(Cl)c(c1)Oc1ccc(cc1)CC3N(C)CC2)N(C)CC4` (racemic) [listing 2 of 2 here], the result in the data set on HepG2 [1] was Active. The inhibition entry in the data set on CEM [2] and in the data set with CEM [4] was “Active” throughout. Further, the outcome in the data set on CCRF-CEM [3], with CEM [5], in the data set on CCRF-CEM [6], in the data set on CCRF-CEM [7], with CCRF-CEM [9] and in the data set with HepG2 [10] was inactive. Moreover, the result with HepG2 [11] was inactive.
Take `COc1cc2c3cc1Oc1c(OC)c(OC)cc4c1C(Cc1cccc(c1)Oc1ccc(cc1)CC3N(C)CC2)N(C)CC4` (racemic; form 2) [listing 1 of 2 here]: the Activity entry with HepaRG [15] and in the data set on HepaRG [12] was “Toxic” throughout.
With `COc1cc2c(cc1OC)[C@@H](Cc1ccc(Oc3cc(C[C@@H]4c5cc(OC)c(OC)cc5CCN4C)ccc3O)cc1)N(C)CC2`, the outcome in the data set on HepG2 [1] was Active.
With `COc1cc2c3cc1Oc1c(OC)c(OC)cc4c1C(Cc1cccc(c1)Oc1ccc(cc1)CC3N(C)CC2)N(C)CC4` (racemic; form 2) [listing 2 of 2 here], the outcome in the data set on HepG2 [1] and with CCRF-CEM [9] was Active. The inhibition result in the data set on CEM [2] and in the data set on CEM [4] was “Active” throughout. For the same compound, the result with CCRF-CEM [3], in the data set on CEM [5], in the data set on CCRF-CEM [6], with CCRF-CEM [7], in the data set with HepG2 [10] and with HepG2 [11] was inactive.
Consider `COc1cc2c3cc1Oc1c(OC)c(OC)cc4c1C(Cc1cccc(c1)Oc1ccc(cc1)CC3N(C)CC2)N(C)CC4` (racemic; form 1) [listing 2 of 2 here], for which the result with HepG2 [1] and in the data set on CCRF-CEM [8] was Active. Further, the inhibition entry in the data set with CEM [2] and with CEM [4] was “Active” each time. Also, the result with CCRF-CEM [3], with CEM [5], with CCRF-CEM [6], in the data set on CCRF-CEM [7], in the data set on CCRF-CEM [9] and in the data set on HepG2 [10] was inactive. Moreover, the outcome with HepG2 [11] was inactive.
On to `COc1cc2c3cc1Oc1c(OC)c(OC)cc4c1C(Cc1ccc(OC(F)(F)F)c(c1)Oc1ccc(cc1)CC3N(C)CC2)N(C)CC4` (racemic; form 2), for which the Activity result in the data set with HepaRG [12] is recorded as “Toxic”.
`COc1cc2c3cc1Oc1c(OC)c(OC)cc4c1C(Cc1cc(cs1)Oc1ccc(cc1)CC3N(C)CC2)N(C)CC4` (racemic; form 2) [listing 2 of 2 here]: the Activity result in the data set on HepaRG [13], in the data set on HepaRG [15] and in the data set on HepaRG [12] was “Toxic” in each case.
Turning to `COc1cc2c3cc1Oc1c(OC)c(OC)cc4c1C(CCCCOc1ccc(cc1)CC3N(C)CC2)N(C)CC4` (racemic) [listing 2 of 2 here], in the data set on HepG2 [1], the outcome was Active. The inhibition entry in the data set with CEM [2] and in the data set on CEM [4] was “inactive” in each case. In addition, the outcome with CCRF-CEM [3], in the data set with CEM [5], in the data set on CCRF-CEM [6], with CCRF-CEM [7], in the data set with CCRF-CEM [9] and in the data set with HepG2 [10] was inactive. For the same compound, the result with HepG2 [11] was inactive.
`COc1cc2c3cc1Oc1c(OC)c(OC)cc4c1C(Cc1ccc(OC(F)(F)F)c(c1)Oc1ccc(cc1)CC3N(C)CC2)N(C)CC4` (racemic; form 1): the outcome in the data set with HepG2 [1], in the data set on CCRF-CEM [8] and in the data set on CCRF-CEM [9] was Active. In addition, the inhibition entry in the data set on CEM [2] and in the data set with CEM [4] was “Active” each time. Besides, the result with CCRF-CEM [3], in the data set with CEM [5], in the data set on CCRF-CEM [6], in the data set on CCRF-CEM [7], in the data set on HepG2 [10] and in the data set with HepG2 [11] was inactive.
